Measurements from different studies.
Target: Activated CDC42 kinase 1 (TNK2, Homo sapiens, UniProt Q07912)

CCCOc1ccc([C@H]2[C@H](C(=O)O)[C@@H](c3ccc4c(c3)OCO4)CN2CC(=O)Nc2c(CC)cccc2CC)cc1 — remaining binding (cell-free assay; competition with immobilised ligand; 1 µM): 100%
COc1cc2nccc(Oc3ccc(NC(=O)c4c5n(n(-c6ccc(F)cc6)c4=O)CCCC5)cc3)c2cc1OC — inhibition (enzyme activity; inhibitor; 0.1 µM): 6%
CS(=O)(=O)CCNCc1ccc(-c2ccc3ncnc(Nc4ccc(OCc5cccc(F)c5)c(Cl)c4)c3c2)o1 — remaining signal (cell-free assay; 0.5 µM): 97.5%
Cc1ccc(NC(=O)c2ccc(C)c(C(F)(F)F)c2)cc1C#Cc1nn(C2CCC(O)CC2)c2ncnc(N)c12 (centres unmarked) — remaining signal (cell-free assay; 10 µM): 4%
CCCOc1ccc(OC)c(F)c1C(=O)c1ccc(C(=O)N[C@@H]2CNC[C@H]2NC(=O)c2ccc3[nH]ncc3c2)cc1 — remaining activity (enzyme activity; inhibitor; 10 µM): 92%
CN(C)CC#Cc1ccc(OCCCc2sc(N3CCc4cccc(C(=O)Nc5nc6ccccc6s5)c4C3)nc2C(=O)O)c(F)c1 — remaining binding (cell-free assay; competition with immobilised ligand; 1 µM): 100%
CC(C)(C)c1nc2c(s1)c1nc(N)ncc1c1ccc(NS(=O)(=O)c3c(F)cccc3F)c(F)c12 — remaining activity (enzyme activity; inhibitor; radiometric; 1 µM): 75%
CCCCNc1ncc2c(-c3ccc(F)cc3)nn(C[C@H]3CC[C@H](N)CC3)c2n1 — inhibition (target engagement in cells; inhibitor; chemoproteomics; 20 mM): 71.4%
CCN(CC)c1ccc(C2=NNC(=O)CC2C)cc1[N+](=O)[O-] (centres unmarked) — remaining activity (enzyme activity; inhibitor; 10 µM): 94%
N#CC1(c2ccccn2)CCN(Cc2cc(C(=O)N3CCCC3)c(=O)n3ccccc23)CC1 — remaining binding (cell-free assay; competition with immobilised ligand; 1 µM): 85%
Cc1cnc(NC2CCOCC2)nc1-n1cnc(C(=O)NC(CN)c2cc(F)cc(Cl)c2)c1 (centres unmarked) — remaining activity (enzyme activity; inhibitor; radiometric; 1 µM): 110%
O=S1(=O)N=C(NCc2ccc(OC(F)(F)F)cc2)Nc2cc(Cl)ccc21 — inhibition (binding; competition with immobilised ligand; 10 µM): > 90%
CNC(=O)c1ccc(Nc2ncc(C(F)(F)F)c(NCc3nccnc3N(C)S(C)(=O)=O)n2)cc1 — remaining binding (cell-free assay; competition with immobilised ligand; 0.1 µM): 100%
O=C(Nc1cnn(-c2csc(C(=O)NC3COC3)c2)c1)Nc1ccccc1Cl — remaining activity (enzyme activity; inhibitor; 5 µM): 85.6%
N#CCCc1ccc2c(c1)-c1[nH]c3ccc([N+](=O)[O-])cc3c1CC(=O)N2 — remaining signal (cell-free assay; 0.5 µM): 75.4%
CO[C@@H](C)c1c(Nc2ccc([C@H](N(C)C(=O)C3CCS(=O)(=O)CC3)C(F)(F)F)cc2)cnc2cc(Cl)nn12 — remaining binding (cell-free assay; competition with immobilised ligand; 1 µM): 100%
Cc1sc(C(=O)NC2COC2)cc1-n1cc(NC(=O)Nc2c(F)cccc2Cl)cn1 — remaining activity (enzyme activity; inhibitor; 10 µM): 106%
